Laboratory results published in ChEMBL document CHEMBL1154186, “Synthesis, kinase inhibitory potencies, and in vitro antiproliferative evaluation of new Pim kinase inhibitors” (J Med Chem, 2009).

Columns and labels:
[1] = biological target: Proto-oncogene tyrosine-protein kinase Src (Homo sapiens) (UniProt P12931); test: Inhibition of Src assessed as residual enzyme activity at 10 uM relative to untreated control
[2] = biological target: Aurora kinase B (Homo sapiens) (UniProt Q96GD4); test: Inhibition of AURORA B assessed as residual enzyme activity at 10 uM relative to untreated control
Method in brief: (§1)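 Kinases of human origin, except CK1δ, which is rat. Run in 50 mM Tris/HCl pH 7.5, 0.1 mM EGTA, 0.1% 2-mercaptoethanol and 10 mM Mg acetate, with [γ-33P]ATP at 20 µM, 30 min at 21 °C. Acid-stopped and captured on P81 filters. Compound tested at 10 µM; residual % of uninhibited control, duplicate determinations.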

[3] = biological target: Serine/threonine-protein kinase PAK 5 (Homo sapiens) (UniProt Q9P286); test: Inhibition of PAK5 assessed as residual enzyme activity at 10 uM relative to untreated control; method in brief: as §1
[4] = Inhibition of CK2 assessed as residual enzyme activity at 10 uM relative to untreated control
Method in brief: (§2)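 Radiometric filter-binding assay at 21 °C for 30 min. Mix: 50 mM Tris/HCl pH 7.5, 0.1 mM EGTA, 0.1% 2-mercaptoethanol, 10 mM Mg acetate and [γ-33P]ATP (800 cpm/pmol) at 5 µM. Stopped with orthophosphoric acid and spotted on P81. Compound at 10 µM; activity given as % remaining versus no-inhibitor control, duplicates. Kinases human full-length unless noted.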

[5] = biological target: Serine/threonine-protein kinase Nek7 (Homo sapiens) (UniProt Q8TDX7); test: Inhibition of NEK7 assessed as residual enzyme activity at 10 uM relative to untreated control; method in brief: as §1
[6] = biological target: Cyclin-dependent kinase 2/cyclin A (Homo sapiens) (UniProt P24941+P20248+P78396); test: Inhibition of CDK2/Cyclin A assessed as residual enzyme activity at 10 uM relative to untreated control; assay type: protein-complex assay; method in brief: as §1
[7] = biological target: Mitogen-activated protein kinase 10 (Homo sapiens) (UniProt P53779); test: Inhibition of JNK3 assessed as residual enzyme activity at 10 uM relative to untreated control
Method in brief: (§3)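 Assayed with [γ-33P]ATP at 50 µM and 10 mM Mg acetate in 50 mM Tris/HCl pH 7.5, 0.1 mM EGTA, 0.1% 2-mercaptoethanol, 30 min, 21 °C. Phosphoric acid stop, P81 filter capture. ERK2 and Lck are mouse; AMPK is rat. 10 µM compound; % activity remaining relative to control without inhibitor, duplicates.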

[8] = biological target: Serine/threonine-protein kinase Nek6 (Homo sapiens) (UniProt Q9HC98); test: Inhibition of NEK6 assessed as residual enzyme activity at 10 uM relative to untreated control; method in brief: as §3
[9] = biological target: Serine/threonine-protein kinase PAK 4 (Homo sapiens) (UniProt O96013); test: Inhibition of PAK4 assessed as residual enzyme activity at 10 uM relative to untreated control; method in brief: as §2
[10] = biological target: T1, Inhibitor of nuclear factor kappa-B kinase subunit beta (Homo sapiens) (UniProt O14920); test: Inhibition of IKK-beta assessed as residual enzyme activity at 10 uM relative to untreated control; method in brief: as §2
T1 sequence (whole entry): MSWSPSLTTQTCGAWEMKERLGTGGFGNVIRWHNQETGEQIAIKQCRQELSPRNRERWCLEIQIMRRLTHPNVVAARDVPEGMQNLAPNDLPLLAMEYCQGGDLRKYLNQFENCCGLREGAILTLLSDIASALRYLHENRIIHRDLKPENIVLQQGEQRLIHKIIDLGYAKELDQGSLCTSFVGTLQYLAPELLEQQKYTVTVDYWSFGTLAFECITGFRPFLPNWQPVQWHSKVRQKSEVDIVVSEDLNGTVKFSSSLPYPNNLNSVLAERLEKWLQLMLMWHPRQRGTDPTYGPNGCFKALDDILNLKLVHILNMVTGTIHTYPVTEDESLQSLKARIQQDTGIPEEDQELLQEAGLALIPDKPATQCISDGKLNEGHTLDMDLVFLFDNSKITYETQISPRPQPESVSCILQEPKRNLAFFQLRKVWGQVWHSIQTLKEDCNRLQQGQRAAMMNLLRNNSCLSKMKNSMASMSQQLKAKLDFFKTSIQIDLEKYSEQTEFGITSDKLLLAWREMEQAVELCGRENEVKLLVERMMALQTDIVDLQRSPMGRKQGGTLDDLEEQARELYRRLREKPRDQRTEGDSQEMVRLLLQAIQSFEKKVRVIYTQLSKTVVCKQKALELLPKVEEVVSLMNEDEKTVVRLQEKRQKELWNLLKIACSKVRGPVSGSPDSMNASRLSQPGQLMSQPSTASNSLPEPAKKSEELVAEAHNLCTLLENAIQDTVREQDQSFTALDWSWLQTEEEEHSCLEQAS

[11] = biological target: Homeodomain-interacting protein kinase 2 (Homo sapiens) (UniProt Q9H2X6); test: Inhibition of HIPK2 assessed as residual enzyme activity at 10 uM relative to untreated control; method in brief: as §2
[12] = biological target: T2, 3-phosphoinositide-dependent protein kinase 1 (Homo sapiens) (UniProt O15530); test: Inhibition of PDK1 assessed as residual enzyme activity at 10 uM relative to untreated control; method in brief: as §1
T2 sequence (whole entry): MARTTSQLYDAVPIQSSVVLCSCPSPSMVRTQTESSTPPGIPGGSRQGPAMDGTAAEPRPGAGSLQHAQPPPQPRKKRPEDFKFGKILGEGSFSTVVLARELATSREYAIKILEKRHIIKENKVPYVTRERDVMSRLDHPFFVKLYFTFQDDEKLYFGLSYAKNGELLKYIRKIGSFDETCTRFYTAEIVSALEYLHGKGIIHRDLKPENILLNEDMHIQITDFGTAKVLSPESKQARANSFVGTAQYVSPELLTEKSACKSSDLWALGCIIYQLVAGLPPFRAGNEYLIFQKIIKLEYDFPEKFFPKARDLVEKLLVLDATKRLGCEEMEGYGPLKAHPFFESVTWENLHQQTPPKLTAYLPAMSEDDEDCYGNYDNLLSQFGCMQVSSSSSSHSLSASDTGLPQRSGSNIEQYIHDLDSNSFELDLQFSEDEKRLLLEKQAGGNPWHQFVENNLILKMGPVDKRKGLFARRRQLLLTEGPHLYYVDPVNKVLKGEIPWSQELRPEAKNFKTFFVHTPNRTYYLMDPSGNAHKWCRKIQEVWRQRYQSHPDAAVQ

[13] = test system: Lck (Mus musculus); test: Inhibition of Lck assessed as residual enzyme activity at 10 uM relative to untreated control

Sequence of Mitogen-activated protein kinase 10 (Homo sapiens) (P53779 whole entry): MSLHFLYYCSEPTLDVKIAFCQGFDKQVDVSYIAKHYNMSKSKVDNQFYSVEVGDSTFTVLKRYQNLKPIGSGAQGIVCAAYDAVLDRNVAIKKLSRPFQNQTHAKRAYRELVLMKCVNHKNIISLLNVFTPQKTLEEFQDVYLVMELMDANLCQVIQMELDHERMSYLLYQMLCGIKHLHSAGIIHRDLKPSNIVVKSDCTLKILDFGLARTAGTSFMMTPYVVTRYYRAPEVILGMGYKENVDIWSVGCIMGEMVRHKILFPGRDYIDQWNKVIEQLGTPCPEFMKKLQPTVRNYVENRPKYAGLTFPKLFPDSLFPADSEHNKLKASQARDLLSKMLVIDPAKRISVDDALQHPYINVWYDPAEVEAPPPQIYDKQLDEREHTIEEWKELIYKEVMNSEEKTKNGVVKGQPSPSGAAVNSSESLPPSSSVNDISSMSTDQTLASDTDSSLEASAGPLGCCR
Sequence of Proto-oncogene tyrosine-protein kinase Src (Homo sapiens) (P12931 2-536 limits assumed): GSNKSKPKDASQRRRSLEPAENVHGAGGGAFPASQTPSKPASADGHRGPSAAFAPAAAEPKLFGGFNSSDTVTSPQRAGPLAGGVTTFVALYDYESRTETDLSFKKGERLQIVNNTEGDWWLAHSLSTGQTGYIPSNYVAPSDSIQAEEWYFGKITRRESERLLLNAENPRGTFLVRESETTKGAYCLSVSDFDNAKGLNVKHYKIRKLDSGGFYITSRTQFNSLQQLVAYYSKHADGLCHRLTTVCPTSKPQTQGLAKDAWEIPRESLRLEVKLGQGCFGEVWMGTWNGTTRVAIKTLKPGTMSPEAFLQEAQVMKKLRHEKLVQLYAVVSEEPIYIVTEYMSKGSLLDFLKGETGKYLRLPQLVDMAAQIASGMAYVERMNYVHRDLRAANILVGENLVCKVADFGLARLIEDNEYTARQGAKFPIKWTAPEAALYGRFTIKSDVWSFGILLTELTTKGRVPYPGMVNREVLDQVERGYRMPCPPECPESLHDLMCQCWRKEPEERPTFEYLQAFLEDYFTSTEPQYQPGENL
Sequence of Serine/threonine-protein kinase PAK 5 (Homo sapiens) (Q9P286 whole entry, looked up): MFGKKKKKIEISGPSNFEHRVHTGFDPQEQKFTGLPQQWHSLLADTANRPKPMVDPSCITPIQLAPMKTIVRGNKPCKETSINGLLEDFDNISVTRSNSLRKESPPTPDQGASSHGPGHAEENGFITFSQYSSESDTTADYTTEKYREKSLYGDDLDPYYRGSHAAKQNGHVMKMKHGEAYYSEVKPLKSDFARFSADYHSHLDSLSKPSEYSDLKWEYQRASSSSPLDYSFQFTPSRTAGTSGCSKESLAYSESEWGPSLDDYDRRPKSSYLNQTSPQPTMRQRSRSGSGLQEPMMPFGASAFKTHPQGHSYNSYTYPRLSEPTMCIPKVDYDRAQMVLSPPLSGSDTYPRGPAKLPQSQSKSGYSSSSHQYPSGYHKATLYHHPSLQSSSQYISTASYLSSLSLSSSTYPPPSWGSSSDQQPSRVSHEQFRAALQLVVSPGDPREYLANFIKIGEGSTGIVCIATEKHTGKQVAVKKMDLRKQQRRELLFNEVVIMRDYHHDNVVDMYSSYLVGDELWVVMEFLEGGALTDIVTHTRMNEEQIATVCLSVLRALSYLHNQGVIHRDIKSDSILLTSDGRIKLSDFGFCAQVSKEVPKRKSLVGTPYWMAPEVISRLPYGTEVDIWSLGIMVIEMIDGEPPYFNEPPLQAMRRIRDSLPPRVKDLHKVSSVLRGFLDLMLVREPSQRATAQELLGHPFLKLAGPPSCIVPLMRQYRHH
Sequence of Homeodomain-interacting protein kinase 2 (Homo sapiens) (Q9H2X6 whole entry, looked up): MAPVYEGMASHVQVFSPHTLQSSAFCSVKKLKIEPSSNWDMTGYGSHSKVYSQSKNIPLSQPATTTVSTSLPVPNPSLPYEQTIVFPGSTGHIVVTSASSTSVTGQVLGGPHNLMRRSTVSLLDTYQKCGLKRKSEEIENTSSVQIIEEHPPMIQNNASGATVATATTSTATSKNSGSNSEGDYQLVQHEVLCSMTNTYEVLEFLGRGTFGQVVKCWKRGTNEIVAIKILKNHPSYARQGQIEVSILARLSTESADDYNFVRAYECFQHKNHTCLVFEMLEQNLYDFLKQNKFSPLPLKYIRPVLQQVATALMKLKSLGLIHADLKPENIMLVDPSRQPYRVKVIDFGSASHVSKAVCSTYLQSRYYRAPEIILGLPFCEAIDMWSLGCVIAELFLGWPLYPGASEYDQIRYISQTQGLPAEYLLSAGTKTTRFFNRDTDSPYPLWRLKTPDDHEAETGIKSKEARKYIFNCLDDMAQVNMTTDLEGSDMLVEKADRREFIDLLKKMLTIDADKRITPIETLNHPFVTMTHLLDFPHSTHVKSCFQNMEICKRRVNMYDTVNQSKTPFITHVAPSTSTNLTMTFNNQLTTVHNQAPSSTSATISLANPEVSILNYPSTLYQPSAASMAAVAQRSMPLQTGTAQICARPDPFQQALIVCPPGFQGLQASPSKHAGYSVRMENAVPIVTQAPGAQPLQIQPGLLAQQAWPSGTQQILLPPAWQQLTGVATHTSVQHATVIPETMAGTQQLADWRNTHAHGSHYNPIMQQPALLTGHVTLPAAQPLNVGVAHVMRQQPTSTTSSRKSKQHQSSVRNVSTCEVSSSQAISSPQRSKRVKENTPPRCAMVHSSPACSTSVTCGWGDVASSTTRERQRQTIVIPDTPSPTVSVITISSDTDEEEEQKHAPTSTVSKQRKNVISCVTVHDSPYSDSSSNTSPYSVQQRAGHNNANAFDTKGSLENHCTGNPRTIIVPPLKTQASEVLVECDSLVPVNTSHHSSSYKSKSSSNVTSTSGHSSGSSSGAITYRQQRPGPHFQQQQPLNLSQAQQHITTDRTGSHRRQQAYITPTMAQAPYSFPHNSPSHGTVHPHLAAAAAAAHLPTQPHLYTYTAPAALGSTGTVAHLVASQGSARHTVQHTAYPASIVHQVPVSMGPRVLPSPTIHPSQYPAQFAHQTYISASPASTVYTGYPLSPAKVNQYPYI
Sequence of Serine/threonine-protein kinase Nek6 (Homo sapiens) (Q9HC98 whole entry): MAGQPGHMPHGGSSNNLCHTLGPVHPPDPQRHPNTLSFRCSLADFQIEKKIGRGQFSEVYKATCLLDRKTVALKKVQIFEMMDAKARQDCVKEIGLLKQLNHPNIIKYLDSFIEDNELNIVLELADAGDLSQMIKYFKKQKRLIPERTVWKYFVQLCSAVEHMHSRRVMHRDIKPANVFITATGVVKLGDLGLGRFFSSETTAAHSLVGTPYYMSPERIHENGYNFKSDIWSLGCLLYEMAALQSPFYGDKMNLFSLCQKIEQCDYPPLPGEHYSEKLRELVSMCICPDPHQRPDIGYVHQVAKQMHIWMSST
Sequence of Serine/threonine-protein kinase Nek7 (Homo sapiens) (Q8TDX7 whole entry, looked up): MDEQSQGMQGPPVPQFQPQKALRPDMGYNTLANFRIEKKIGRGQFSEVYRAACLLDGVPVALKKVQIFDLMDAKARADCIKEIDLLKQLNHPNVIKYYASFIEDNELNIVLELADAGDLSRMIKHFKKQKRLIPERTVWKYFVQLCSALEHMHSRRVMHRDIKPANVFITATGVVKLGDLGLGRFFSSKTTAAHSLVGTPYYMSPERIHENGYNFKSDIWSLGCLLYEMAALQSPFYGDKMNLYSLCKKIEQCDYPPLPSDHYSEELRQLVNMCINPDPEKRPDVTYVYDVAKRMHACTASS
Sequence of Serine/threonine-protein kinase PAK 4 (Homo sapiens) (O96013 whole entry, looked up): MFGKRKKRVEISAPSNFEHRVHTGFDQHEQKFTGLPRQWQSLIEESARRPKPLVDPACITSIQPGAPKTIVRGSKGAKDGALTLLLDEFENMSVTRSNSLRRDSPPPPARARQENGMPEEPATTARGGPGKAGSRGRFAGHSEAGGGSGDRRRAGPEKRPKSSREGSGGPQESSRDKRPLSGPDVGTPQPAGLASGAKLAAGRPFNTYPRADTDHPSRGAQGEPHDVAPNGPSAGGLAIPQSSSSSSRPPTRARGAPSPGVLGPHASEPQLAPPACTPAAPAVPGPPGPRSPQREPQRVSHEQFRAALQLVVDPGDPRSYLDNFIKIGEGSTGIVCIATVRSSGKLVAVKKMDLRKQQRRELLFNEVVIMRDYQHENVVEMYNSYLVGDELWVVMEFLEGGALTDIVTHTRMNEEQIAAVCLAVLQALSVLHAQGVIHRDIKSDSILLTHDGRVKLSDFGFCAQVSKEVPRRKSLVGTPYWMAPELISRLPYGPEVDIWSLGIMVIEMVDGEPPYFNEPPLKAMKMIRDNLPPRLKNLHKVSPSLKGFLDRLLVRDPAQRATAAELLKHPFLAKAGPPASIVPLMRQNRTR
Sequence of Aurora kinase B (Homo sapiens) (Q96GD4 whole entry): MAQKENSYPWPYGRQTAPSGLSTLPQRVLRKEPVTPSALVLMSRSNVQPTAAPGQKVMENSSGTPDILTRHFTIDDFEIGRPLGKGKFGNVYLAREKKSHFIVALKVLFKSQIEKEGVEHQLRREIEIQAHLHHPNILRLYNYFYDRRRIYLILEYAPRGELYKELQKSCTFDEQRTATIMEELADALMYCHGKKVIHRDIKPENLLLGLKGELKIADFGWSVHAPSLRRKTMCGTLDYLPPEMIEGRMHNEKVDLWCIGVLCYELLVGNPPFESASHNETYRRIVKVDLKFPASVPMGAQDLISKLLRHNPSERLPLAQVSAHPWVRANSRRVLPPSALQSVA

| Activity [1] [%] | Activity [2] [%] | Activity [3] [%] | Activity [4] [%] | Activity [5] [%] | Activity [6] [%] | Activity [7] [%] | Activity [8] [%] | Activity [9] [%] | Activity [10] [%] | Activity [11] [%] | Activity [12] [%] | Activity [13] [%] | SMILES |
| --- | --- | --- | --- | --- | --- | --- | --- | --- | --- | --- | --- | --- | --- |
| 85 | 68 | 87 | 62 | 89 | 74 | 113 | 78 | 88 | 71 | – | – | – | O=Cc1c[nH]c2c1ccc1c3ccccc3[nH]c12 |
| 102 | 67 | 99 | 96 | 92 | 95 | 111 | 71 | 84 | 110 | 72 | 82 | 81 | c1ccc2c(c1)[nH]c1c3cc[nH]c3ccc21 |
| 98 | 67 | 82 | 91 | 96 | 97 | 108 | 90 | 84 | 106 | 59 | 86 | 88 | c1ccc2c(c1)[nH]c1c2ccc2cc[nH]c21 |
| 99 | 92 | 96 | 98 | 95 | 109 | 96 | 86 | 88 | 108 | 95 | 85 | 114 | O=Cc1c[nH]c2ccc3c4ccccc4[nH]c3c12 |
